Results pooled from the literature.
Protocols differ between the studies behind these lines.
Target: Dual specificity mitogen-activated protein kinase kinase 6 (MAP2K6, Homo sapiens, UniProt P52564)
Residues used in one study (P52564 1-334): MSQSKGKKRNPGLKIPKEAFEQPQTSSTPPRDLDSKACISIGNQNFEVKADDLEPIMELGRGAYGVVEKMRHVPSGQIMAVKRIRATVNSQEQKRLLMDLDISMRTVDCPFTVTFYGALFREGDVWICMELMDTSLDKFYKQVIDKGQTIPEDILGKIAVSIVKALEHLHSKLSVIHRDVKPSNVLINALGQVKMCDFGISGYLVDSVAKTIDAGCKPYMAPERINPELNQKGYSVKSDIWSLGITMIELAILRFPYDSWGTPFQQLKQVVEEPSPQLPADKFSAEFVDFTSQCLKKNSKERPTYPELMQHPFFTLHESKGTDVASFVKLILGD

CN([C@@H]1CCc2c(CC(=O)O)c3ccccc3n2C1)S(=O)(=O)c1ccc(F)cc1  remaining binding (cell-free assay; competition with immobilised ligand; 1 µM): 100%
CN(CCCC(F)(F)F)c1nccc(-c2cnn3ncccc23)n1  remaining binding (binding; 1 µM): 100%
FC(F)(F)Oc1cccc(-c2cnc3ccc(-c4ccncc4)nn23)c1  remaining binding (cell-free assay; competition with immobilised ligand; 5 µM): 84%
O=C(NCC1CCOCC1)c1n[nH]cc1NC(=O)c1c(F)cccc1F  remaining binding (binding; competition with immobilised ligand; 1 µM): 95%
O=C(c1ccc(Nc2nccc(-c3cc4ccccc4s3)n2)cc1)N1CCC(N2CCCC2)CC1  remaining binding (binding; competition with immobilised ligand; 1 µM): 33%
N[C@H]1CCN(c2nccc(-c3cnn4ncccc34)n2)C1  remaining binding (binding; 1 µM): 100%
CC1=C(C#N)[C@@H](c2ccc3[nH]nc(C)c3c2)C(C#N)=C(c2ccc(Cl)cc2)N1  remaining binding (cell-free assay; competition with immobilised ligand; 1 µM): 100%
COc1cnc(Nc2cccc(S(N)(=O)=O)c2)nc1N1CCN(c2ccccc2)C(=O)C1  remaining binding (binding; competition with immobilised ligand; 1 µM): 100%
CO[C@@H](C)c1c(Nc2ccc([C@@H](N(C)C(=O)C3CCS(=O)(=O)CC3)C(F)(F)F)cc2)cnc2cc(Cl)nn12  remaining binding (cell-free assay; competition with immobilised ligand; 1 µM): 92%
O=C(c1ccc(Nc2ncc(Cl)c(-c3ccc(Cl)s3)n2)cc1)N1CCC(N2CCCC2)CC1  remaining binding (binding; competition with immobilised ligand; 1 µM): 29%
CN(c1nccc(-c2cnn3ncccc23)n1)C1CC1  remaining binding (binding; 1 µM): 100%
CCC(=O)N[C@@H]1CC[C@H](C(=O)N(C)c2ccc(-c3nc4ccccc4o3)cc2)C1  remaining binding (cell-free assay; competition with immobilised ligand; 1 µM): 100%
COc1ccnn2ncc(-c3ccnc(N(C)C)n3)c12  remaining binding (binding; 1 µM): 100%
Cn1nc(C(=O)NCc2ccc(C(=O)O)cc2)cc1-c1ccc2[nH]ccc2c1  remaining binding (cell-free assay; competition with immobilised ligand; 0.1 µM): 100%
Cc1cnc(Nc2ccc(C(=O)N3CCC(N4CCCC4)CC3)cc2)nc1-c1cc2ccccc2s1  remaining binding (binding; competition with immobilised ligand; 1 µM): 30%
CN(C)c1nccc(-c2cnn3ncccc23)n1  remaining binding (binding; 1 µM): 58%
CNC(=O)[C@@H]1CC[C@@H](n2c(-c3ccc4cnccc4c3)nc3ccc(C(=O)NCc4cccc(C(N)=O)c4)cc32)C1  remaining binding (binding; competition with immobilised ligand; 1 µM): 100%
C[C@H]1CCN(c2nccc(-c3cnn4ncccc34)n2)C1  remaining binding (binding; 1 µM): 100%
CS(=O)(=O)N1CCCC(NC(=O)[C@H](CCC2CCCCC2)NC(=O)c2ccc(CNc3ncnc4c3nnn4-c3ccccc3)cc2)C1 (some centres unmarked)  remaining binding (cell-free assay; competition with immobilised ligand; 0.1 µM): 67%
C=CC(=O)N1CCC(C(=O)NCC(=O)N2CCN(c3nc(-c4cnc(N)nc4C(F)F)nc(N4CCOCC4)n3)CC2)CC1  remaining binding (binding; competition with immobilised ligand; 1 µM): 100%
CS(=O)(=O)N1CCCC(NC(=O)[C@H](CCC2CCCCC2)NC(=O)c2ccc(CNC(=O)c3cnc4ccccn34)cc2)C1 (some centres unmarked)  remaining binding (cell-free assay; competition with immobilised ligand; 0.1 µM): 72%
CN(C)c1ncc(F)c(-c2cnn3ncccc23)n1  remaining binding (binding; 1 µM): 100%
CCN1CCN(Cc2ccc(C(=O)Nc3ccc(C)c(Oc4ccc5c(c4)CC(=O)N5)c3)cc2C(F)(F)F)CC1  remaining binding (binding; competition with immobilised ligand; 1 µM): 100%
